Assay results: ChEMBL document CHEMBL2010712, “Design and synthesis of orally available MEK inhibitors with potent in vivo antitumor efficacy” (Bioorg Med Chem Lett, 2012)
The source made the active and inactive calls. The calls are words filed in the database; no cut-off is given here.

Columns and labels:
[1] = target: T1, Dual specificity mitogen-activated protein kinase kinase 1 (Homo sapiens, UniProt Q02750); assay: Inhibition of MEK1-mediated ERK1 phosphorylation using IPTTPITTYFFFK-5FAM-COOH as substrate by fluorescent polarization assay
T1 sequence (Q02750 whole entry): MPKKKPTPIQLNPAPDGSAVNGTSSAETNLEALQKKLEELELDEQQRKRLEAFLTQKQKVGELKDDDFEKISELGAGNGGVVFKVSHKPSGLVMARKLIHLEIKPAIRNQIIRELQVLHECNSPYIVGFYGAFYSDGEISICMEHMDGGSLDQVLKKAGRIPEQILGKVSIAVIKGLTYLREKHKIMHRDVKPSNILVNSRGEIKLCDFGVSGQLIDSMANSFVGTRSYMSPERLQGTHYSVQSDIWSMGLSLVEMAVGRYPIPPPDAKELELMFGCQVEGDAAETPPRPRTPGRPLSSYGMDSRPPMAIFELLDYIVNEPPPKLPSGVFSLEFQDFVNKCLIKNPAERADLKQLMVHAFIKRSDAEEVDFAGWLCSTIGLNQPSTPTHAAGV

[2] = target: T1, Dual specificity mitogen-activated protein kinase kinase 1; assay: Inhibition of MEK1-mediated Erk1/2 phosphorylation in human HT-29 cells at 30 mg/kg measured after 4 hrs by in vivo pharmacodynamic model; type: organism-based; design: dose 30 mg/kg
Outline: (§1)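 In vivo pharmacodynamic study: p-ERK1/2 suppression measured 4 h after dosing across a dose response and related to compound plasma concentration.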

[3] = target: Serine/threonine-protein kinase PLK3 (Homo sapiens) (UniProt Q9H4B4); assay: Inhibition of PLK3 at 10 uM
[4] = target: RAF proto-oncogene serine/threonine-protein kinase (Homo sapiens) (UniProt P04049); assay: Inhibition of c-RAF at 10 uM
[5] = target: Hepatocyte growth factor receptor (Homo sapiens) (UniProt P08581); assay: Inhibition of cMET at 10 uM
Sequence of Hepatocyte growth factor receptor (Homo sapiens) (P08581 whole entry): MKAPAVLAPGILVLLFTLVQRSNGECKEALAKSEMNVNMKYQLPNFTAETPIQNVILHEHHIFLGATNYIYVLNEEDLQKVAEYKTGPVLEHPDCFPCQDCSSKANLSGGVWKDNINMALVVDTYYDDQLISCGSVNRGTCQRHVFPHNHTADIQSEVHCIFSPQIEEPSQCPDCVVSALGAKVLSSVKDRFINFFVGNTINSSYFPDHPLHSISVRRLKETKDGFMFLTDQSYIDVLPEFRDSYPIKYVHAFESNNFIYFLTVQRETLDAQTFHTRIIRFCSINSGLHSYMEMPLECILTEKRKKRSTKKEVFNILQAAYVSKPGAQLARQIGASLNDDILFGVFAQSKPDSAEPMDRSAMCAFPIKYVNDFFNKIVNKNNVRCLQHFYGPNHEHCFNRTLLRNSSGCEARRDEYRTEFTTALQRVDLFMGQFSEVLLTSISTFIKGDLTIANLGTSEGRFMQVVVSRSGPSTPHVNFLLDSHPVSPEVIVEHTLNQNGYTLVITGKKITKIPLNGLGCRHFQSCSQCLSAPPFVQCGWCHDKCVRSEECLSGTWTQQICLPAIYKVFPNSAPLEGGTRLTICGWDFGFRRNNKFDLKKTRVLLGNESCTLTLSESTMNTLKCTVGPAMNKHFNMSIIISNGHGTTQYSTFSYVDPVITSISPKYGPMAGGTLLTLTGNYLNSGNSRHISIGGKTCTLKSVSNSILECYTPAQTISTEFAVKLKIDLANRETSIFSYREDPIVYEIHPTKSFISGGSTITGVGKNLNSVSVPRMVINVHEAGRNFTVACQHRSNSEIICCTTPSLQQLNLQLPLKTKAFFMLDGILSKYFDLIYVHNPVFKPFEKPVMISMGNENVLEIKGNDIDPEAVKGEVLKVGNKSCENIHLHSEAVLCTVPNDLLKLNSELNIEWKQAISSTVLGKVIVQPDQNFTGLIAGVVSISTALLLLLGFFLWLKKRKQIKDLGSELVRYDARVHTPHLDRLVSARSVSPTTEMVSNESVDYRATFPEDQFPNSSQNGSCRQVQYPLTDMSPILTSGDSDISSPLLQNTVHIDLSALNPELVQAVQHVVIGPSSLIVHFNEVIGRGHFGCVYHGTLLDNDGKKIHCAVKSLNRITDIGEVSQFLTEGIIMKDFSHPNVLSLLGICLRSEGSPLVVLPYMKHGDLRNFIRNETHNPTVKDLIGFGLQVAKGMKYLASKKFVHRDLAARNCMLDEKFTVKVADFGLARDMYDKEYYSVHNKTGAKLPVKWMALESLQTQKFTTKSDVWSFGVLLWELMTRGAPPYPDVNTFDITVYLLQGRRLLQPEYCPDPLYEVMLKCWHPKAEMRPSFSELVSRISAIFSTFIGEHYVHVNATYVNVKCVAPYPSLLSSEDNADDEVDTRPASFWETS

[6] = target: Tyrosine-protein kinase ABL1 (Homo sapiens) (UniProt P00519); assay: Inhibition of ABL1 at 10 uM
[7] = Half life in human liver microsomes; type: ADME, Microsome
[8] = target: Calcium/calmodulin-dependent protein kinase type 1D (Homo sapiens) (UniProt Q8IU85); assay: Inhibition of CAMK1delta at 10 uM
[9] = target: Glycogen synthase kinase-3 beta (Homo sapiens) (UniProt P49841); assay: Inhibition of GSK3beta at 10 uM
Sequence of Glycogen synthase kinase-3 beta (Homo sapiens) (P49841 whole entry, looked up): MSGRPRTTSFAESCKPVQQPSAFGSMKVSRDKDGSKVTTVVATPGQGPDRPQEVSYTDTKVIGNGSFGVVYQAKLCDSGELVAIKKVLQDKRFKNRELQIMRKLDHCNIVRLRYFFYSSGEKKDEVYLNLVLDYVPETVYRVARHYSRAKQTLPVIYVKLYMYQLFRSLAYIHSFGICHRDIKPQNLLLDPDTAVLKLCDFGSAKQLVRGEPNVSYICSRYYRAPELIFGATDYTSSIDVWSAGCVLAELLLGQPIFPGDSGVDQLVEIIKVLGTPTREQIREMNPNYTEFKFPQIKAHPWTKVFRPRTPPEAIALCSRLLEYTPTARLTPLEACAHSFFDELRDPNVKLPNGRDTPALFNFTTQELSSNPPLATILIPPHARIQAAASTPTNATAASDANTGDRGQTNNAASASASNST

[10] = Oral bioavailability in rat at 5 mg/kg; type: ADME, organism-based; details: in vivo
[11] = target: RAC-gamma serine/threonine-protein kinase (Homo sapiens) (UniProt Q9Y243); assay: Inhibition of AKT3 at 10 uM
[12] = target: 3-phosphoinositide-dependent protein kinase 1 (Homo sapiens) (UniProt O15530); assay: Inhibition of PDK1 at 10 uM
[13] = target: Cyclin-dependent kinase 2/cyclin A (Homo sapiens) (UniProt P24941+P20248+P78396); assay: Inhibition of CDK2/cyclin A at 10 uM; type: protein-complex assay
[14] = target: Proto-oncogene tyrosine-protein kinase Src (Homo sapiens) (UniProt P12931); assay: Inhibition of cSRC at 10 uM
[15] = target: Tyrosine-protein kinase SYK (Homo sapiens) (UniProt P43405); assay: Inhibition of Syk at 10 uM
[16] = target: Epidermal growth factor receptor (Homo sapiens) (UniProt P00533); assay: Inhibition of EGFR at 10 uM
Sequence of Epidermal growth factor receptor (Homo sapiens) (P00533 whole entry): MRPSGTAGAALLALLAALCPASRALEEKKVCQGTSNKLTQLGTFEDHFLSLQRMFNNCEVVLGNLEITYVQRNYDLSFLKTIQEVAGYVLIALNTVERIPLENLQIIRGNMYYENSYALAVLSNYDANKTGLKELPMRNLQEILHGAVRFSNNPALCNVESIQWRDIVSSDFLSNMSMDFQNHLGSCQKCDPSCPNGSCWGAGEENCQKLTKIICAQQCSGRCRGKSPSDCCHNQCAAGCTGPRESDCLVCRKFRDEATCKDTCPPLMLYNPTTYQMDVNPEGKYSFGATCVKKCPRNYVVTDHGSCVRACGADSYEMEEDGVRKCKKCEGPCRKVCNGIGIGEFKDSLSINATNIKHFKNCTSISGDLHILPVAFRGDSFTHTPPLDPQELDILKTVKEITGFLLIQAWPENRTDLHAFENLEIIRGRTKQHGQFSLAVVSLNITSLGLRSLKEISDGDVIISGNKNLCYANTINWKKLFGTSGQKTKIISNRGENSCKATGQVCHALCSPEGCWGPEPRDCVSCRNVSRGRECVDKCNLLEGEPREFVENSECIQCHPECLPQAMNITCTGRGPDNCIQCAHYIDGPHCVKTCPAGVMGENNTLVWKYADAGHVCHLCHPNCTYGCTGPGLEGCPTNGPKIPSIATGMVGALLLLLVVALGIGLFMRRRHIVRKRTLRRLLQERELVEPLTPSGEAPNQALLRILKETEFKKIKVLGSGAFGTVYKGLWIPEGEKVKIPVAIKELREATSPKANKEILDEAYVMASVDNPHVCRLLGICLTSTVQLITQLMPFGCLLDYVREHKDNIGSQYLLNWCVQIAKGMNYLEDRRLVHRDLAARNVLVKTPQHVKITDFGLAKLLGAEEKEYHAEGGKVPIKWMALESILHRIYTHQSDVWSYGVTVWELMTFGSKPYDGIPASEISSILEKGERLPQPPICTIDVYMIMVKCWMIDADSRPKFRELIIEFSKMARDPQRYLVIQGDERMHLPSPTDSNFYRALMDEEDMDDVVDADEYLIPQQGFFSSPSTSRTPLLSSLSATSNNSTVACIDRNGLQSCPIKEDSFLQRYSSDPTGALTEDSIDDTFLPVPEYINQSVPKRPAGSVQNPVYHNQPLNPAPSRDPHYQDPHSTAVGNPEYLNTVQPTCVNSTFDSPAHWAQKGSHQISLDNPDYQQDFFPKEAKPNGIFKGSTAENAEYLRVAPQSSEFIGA

[17] = system: A-375; assay: Cytotoxicity against human A375 cells after 72 hrs by MTS assay; details: A-375, 72 h
[18] = target: Protein kinase C alpha type (Homo sapiens) (UniProt P17252); assay: Inhibition of PKCalpha at 10 uM
[19] = Inhibition of cytochrome P450 at 10 uM; type: ADME
[20] = system: Rattus norvegicus; assay: Dose normalized AUC in rat at 1 mg/kg, iv and 5 mg/kg, po; type: ADME, organism-based; details: in vivo
[21] = target: Platelet-derived growth factor receptor beta (Homo sapiens) (UniProt P09619); assay: Inhibition of PDGFRbeta at 10 uM
Sequence of Platelet-derived growth factor receptor beta (Homo sapiens) (P09619 whole entry): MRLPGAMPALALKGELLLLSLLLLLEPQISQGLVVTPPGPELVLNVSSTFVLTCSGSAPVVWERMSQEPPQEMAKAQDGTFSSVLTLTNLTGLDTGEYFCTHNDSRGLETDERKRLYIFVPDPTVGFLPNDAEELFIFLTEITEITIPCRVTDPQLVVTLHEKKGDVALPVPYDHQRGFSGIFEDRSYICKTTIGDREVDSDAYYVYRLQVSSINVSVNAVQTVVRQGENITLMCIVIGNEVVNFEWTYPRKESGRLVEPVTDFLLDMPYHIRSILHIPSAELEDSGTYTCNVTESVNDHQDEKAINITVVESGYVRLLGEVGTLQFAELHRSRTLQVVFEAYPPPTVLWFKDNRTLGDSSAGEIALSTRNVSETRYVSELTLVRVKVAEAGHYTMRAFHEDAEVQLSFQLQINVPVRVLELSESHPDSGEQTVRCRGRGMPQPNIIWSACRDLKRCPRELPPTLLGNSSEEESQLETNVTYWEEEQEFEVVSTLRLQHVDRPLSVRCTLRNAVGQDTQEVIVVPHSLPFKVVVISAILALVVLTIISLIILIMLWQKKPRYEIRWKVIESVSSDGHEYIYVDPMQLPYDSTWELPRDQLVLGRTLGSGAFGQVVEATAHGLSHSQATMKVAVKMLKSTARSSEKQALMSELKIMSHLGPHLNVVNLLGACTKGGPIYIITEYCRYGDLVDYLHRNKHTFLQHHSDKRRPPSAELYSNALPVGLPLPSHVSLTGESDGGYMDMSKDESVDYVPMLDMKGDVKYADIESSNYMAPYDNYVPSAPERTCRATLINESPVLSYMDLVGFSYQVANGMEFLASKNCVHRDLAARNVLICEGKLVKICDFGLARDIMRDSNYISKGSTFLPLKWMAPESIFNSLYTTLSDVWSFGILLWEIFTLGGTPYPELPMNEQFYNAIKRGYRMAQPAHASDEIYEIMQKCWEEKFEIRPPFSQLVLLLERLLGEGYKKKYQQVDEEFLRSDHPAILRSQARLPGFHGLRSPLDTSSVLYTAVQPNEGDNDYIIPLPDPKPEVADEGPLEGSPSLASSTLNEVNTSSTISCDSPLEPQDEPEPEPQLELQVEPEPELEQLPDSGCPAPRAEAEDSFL

[22] = target: T2, Tyrosine-protein kinase JAK3 (Homo sapiens) (UniProt P52333); assay: Inhibition of JAK3 at 10 uM
T2 sequence (whole entry): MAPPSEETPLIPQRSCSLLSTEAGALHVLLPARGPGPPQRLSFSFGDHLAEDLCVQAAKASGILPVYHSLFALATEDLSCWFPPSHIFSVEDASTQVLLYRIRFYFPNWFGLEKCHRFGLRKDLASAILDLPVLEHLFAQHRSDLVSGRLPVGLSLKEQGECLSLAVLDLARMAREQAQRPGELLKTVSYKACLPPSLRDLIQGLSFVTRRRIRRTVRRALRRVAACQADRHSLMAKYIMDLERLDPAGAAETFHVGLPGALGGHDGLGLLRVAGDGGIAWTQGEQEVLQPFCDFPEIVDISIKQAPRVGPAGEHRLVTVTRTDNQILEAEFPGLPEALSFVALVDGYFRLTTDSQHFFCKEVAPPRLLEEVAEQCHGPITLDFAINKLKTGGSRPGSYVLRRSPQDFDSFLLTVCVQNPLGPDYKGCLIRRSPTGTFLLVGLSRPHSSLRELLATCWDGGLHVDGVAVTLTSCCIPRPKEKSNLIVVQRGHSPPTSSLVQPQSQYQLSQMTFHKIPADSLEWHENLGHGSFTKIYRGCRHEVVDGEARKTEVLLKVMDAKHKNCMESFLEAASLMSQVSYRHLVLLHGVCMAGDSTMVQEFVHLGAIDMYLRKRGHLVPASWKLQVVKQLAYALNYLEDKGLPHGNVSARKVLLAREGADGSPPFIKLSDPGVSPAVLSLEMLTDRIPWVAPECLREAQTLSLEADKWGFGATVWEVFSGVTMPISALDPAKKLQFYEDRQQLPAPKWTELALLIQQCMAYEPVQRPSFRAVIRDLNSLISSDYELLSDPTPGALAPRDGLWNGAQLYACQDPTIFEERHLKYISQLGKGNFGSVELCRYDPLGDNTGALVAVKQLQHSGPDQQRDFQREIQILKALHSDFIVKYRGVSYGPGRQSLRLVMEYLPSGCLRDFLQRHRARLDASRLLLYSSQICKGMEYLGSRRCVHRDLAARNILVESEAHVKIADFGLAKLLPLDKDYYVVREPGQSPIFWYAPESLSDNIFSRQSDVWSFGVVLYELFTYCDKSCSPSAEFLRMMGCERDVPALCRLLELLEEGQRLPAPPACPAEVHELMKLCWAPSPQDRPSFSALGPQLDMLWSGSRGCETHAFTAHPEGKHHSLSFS

[23] = Half life in rat liver microsomes; type: ADME, Microsome
[24] = target: Mitogen-activated protein kinase 14 (Homo sapiens) (UniProt Q16539); assay: Inhibition of p38alpha at 10 uM
Sequence of Mitogen-activated protein kinase 14 (Homo sapiens) (Q16539 whole entry): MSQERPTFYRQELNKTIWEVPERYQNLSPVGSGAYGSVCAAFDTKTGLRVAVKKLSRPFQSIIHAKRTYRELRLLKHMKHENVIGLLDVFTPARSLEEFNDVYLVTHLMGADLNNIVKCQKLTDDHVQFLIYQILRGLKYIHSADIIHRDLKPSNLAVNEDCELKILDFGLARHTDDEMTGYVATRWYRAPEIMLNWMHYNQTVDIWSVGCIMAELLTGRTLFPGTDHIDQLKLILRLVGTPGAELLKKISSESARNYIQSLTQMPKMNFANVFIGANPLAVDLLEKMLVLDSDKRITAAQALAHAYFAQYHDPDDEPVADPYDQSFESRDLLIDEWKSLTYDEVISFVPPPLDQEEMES

[25] = Clearance in rat at 1 mg/kg, iv and 5 mg/kg, po; type: ADME, organism-based; details: in vivo
[26] = Volume of distribution at steady state in rat at 1 mg/kg, iv and 5 mg/kg, po; type: ADME, organism-based; details: in vivo, read-out: Vdss
[27] = target: Insulin receptor (Homo sapiens) (UniProt P06213); assay: Inhibition of IR at 10 uM
[28] = target: Angiopoietin-1 receptor (Homo sapiens) (UniProt Q02763); assay: Inhibition of Tie2 at 10 uM
[29] = system: COLO 205; assay: Cytotoxicity against human COLO205 cells after 72 hrs by MTS assay; details: COLO 205, 72 h
[30] = target: T1, Dual specificity mitogen-activated protein kinase kinase 1; assay: Inhibition of MEK1-mediated Erk1/2 phosphorylation in human HT-29 cells at 3 mg/kg plasma concentration measured after 4 hrs by in vivo pharmacodynamic model; type: organism-based; design: dose 3 mg/kg; outline: as §1
[31] = system: HL-60; assay: Antitumor activity against human HL60 cells xenograft model assessed as inhibition of tumor regression at 10 mg/kg, po; type: functional, organism-based; design: dose 10 mg/kg
Outline: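 HL-60 (NRAS) xenograft; compound given orally once daily at maximum tolerated dose over days 12–25 after tumor implant; tumor response followed versus control, complete regressions counted per group.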

Row | SMILES | IC50 [1] [nM] | inhibition [3] | inhibition [4] | inhibition [5] | inhibition [6] | half-life [7] [min] | inhibition [8] | inhibition [9] | bioavailability [10] [%] | inhibition [11] | inhibition [12] | inhibition [13] | inhibition [14] | inhibition [15] | inhibition [16] | EC50 [17] [nM] | inhibition [18] | inhibition (INH) [19] | AUC/dose [20] [ng·h/mL/mg/kg] | inhibition [21] | other results
1 | C#Cc1ccc(Nc2c(C(=O)NOCCO)c3c(n2C)C(=O)CCC3)c(F)c1 | 32 | inactive | inactive | inactive | inactive | 34 | inactive | inactive | 61 | inactive | inactive | inactive | inactive | inactive | inactive | 15 | inactive | Not Active | 1670 | inactive | inhibition [2]: Active; inhibition [22]: inactive; half-life [23]: 38 min; inhibition [24]: inactive; clearance [25]: 5.9 mL/min/kg; Vd [26]: 0.596 L/kg; inhibition [27]: inactive; inhibition [28]: inactive; EC50 [29]: 10 nM
2 | C#Cc1ccc(Nc2c(C(=O)NOCCO)c3c(n2C)C(=O)CC3)c(F)c1 | 36 | inactive | inactive | inactive | inactive | 107 | inactive | inactive | 51 | inactive | inactive | inactive | inactive | inactive | inactive | 34 | inactive | Not Active | 512 | inactive | inhibition [22]: inactive; half-life [23]: 150 min; inhibition [24]: inactive; clearance [25]: 15.6 mL/min/kg; Vd [26]: 1.19 L/kg; inhibition [27]: inactive; inhibition [28]: inactive; EC50 [29]: 17 nM
3 | Cc1c(Nc2ccc(I)cc2F)c(C(=O)NOCCO)c2n(c1=O)CCC2 | 38 | inactive | inactive | inactive | inactive | 99 | inactive | inactive | 29 | inactive | inactive | inactive | inactive | inactive | inactive | 2 | inactive | Not Active | 204 | inactive | inhibition [30]: Active; inhibition [31]: Active; inhibition [22]: inactive; half-life [23]: 40 min; inhibition [24]: inactive; clearance [25]: 21.4 mL/min/kg; Vd [26]: 0.971 L/kg; inhibition [27]: inactive; inhibition [28]: inactive; EC50 [29]: 1 nM
4 | O=C(NOCCO)c1c(Nc2ccc(I)cc2F)c(F)c(=O)n2c1CCC2 | 25 | inactive | inactive | inactive | inactive | > 200 | inactive | inactive | 21 | inactive | inactive | inactive | inactive | inactive | inactive | 3 | inactive | Not Active | 262 | inactive | inhibition [22]: inactive; half-life [23]: 124 min; inhibition [24]: inactive; clearance [25]: 12.9 mL/min/kg; Vd [26]: 0.745 L/kg; inhibition [27]: inactive; inhibition [28]: inactive; EC50 [29]: 1 nM
